Experiments:
[1] = Hemolytic activity against human RBC incubated for 1 hr by microplate reader analysis; assay type: toxicity, cell-based, Erythrocyte; settings: red blood cells (erythrocytes)
Summary of the method: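 Human red blood cells exposed to peptides up to 50 μM; hemolysis measured, IC50 derived where reached.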

[2] = system: Staphylococcus aureus; assay: Antimicrobial activity against Staphylococcus aureus NE163 harboring single transposon insertion mutation in aureolysin at 30 uM incubated for 18 hrs relative to control; assay type: functional
Summary of the method: (§1)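 CA-MRSA USA300 LAC derivative JE2 and single transposon insertion mutants derived from JE2, each lacking an extracellular protease gene, were exposed to peptides up to 30 μM. The read-out was percent growth inhibition. Peptides were dissolved in PBS, and tests were run in triplicate.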

[3] = system: Staphylococcus aureus; assay: Antimicrobial activity against Staphylococcus aureus NE1506 harboring single transposon insertion mutation in V8 protease at 30 uM incubated for 18 hrs relative to control; assay type: functional; summary of the method: as §1
[4] = system: Staphylococcus aureus; assay: Antimicrobial activity against Staphylococcus aureus NE1740 harboring single transposon insertion mutation in staphopain A at 30 uM incubated for 18 hrs relative to control; assay type: functional; summary of the method: as §1
[5] = system: Staphylococcus aureus; assay: Antimicrobial activity against Staphylococcus aureus NE934 harboring single transposon insertion mutation in staphopain B at 30 uM incubated for 18 hrs relative to control; assay type: functional; summary of the method: as §1
[6] = Toxicity against reconstructed human skin model assessed as irritation at 50 uM incubated for 1 hr followed by compound washout measured after 42 hrs by MTT assay; assay type: tissue-based, Skin of body
Summary of the method: (§2)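 Reconstructed human epidermis with stratum corneum, per OECD TG 439 skin irritation guideline. Tissues exposed 1 h to peptide at 50 μM, then 42 h post-treatment incubation. Viability read by MTT. Controls were SDS and melittin.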

[7] = Toxicity against reconstructed human skin model assessed as tissue viability at 50 uM incubated for 1 hr followed by compound washout measured after 42 hrs by MTT assay; assay type: tissue-based, Skin of body; settings: read-out: Activity; summary of the method: as §2
[8] = Stability in simulated pore POPC lipid bilayer membrane; assay type: physicochemical
Summary of the method: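 Coarse-grained MD with the "scaled" Martini force field, peptides in POPC membrane, 51 μs. Counts transmembrane peptides at 51 μs. Water beads within 2 nm vertically of membrane centre and peptide–peptide interaction energy averaged over 48–51 μs. Contacts (salt bridge or stacking) scored below 0.8 nm and called stable if present ≥50% of the time.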

[9] = system: Escherichia coli; assay: Antimicrobial activity against Escherichia coli TOP10 incubated for 24 hrs by broth microdilution assay; assay type: functional
[10] = system: Staphylococcus carnosus; assay: Antimicrobial activity against Staphylococcus carnosus CCM 4838T incubated for 24 hrs by broth microdilution assay; assay type: functional

In the case of H-KKKKLKKILKKLFQFINQLENQLQEIKQNK-NH2, the IC50 at 1 h [1] is reported as greater than 50 µM.
Work on H-KKKKLKKILKKLFQFIQQLDQQLQDIKQQK-NH2 yielded an IC50 at 1 h [1] greater than 50 µM, an inhibition at 30 µM [2] of less than 45% and an inhibition at 30 µM [3] of less than 45%. For the same substance, the inhibition at 30 µM [4] was less than 45%, the inhibition at 30 µM [5] was less than 45% and the Activity [6] was “Non-Toxic”. It also gave a viability at 1 h, 50 µM [7] of 100%.
In the case of H-KKKKLKKILKKLFSFISSLDSSLSDIKSSK-NH2, the Stability [8] is reported as “Stable”, the inhibition at 30 µM [2] is reported as less than 45% and the inhibition at 30 µM [3] is reported as less than 45%. The inhibition at 30 µM [4] was less than 45% and the inhibition at 30 µM [5] was less than 45%.
H-KKKKLKKILKKLWQWINQLDNQLQDIKQNK-NH2 showed an IC50 at 1 h [1] greater than 50 µM.
Work on H-KKKKLKKLLKKLFQFLNQLDNQLQDLKQNK-NH2 yielded an inhibition at 30 µM [2] of less than 45%, an inhibition at 30 µM [3] of less than 45% and an inhibition at 30 µM [4] of less than 45%. The inhibition at 30 µM [5] was less than 45%.
H-KKKKLRRILRRLFQFINQLDNQLQDIKQNK-NH2 showed an IC50 at 1 h [1] of 49 µM.
H-KKKKMKKMMKKMFQFMNQMDNQMQDMKQNK-NH2 showed an MIC [9] greater than 50 µM, an inhibition at 30 µM [2] of less than 45% and an inhibition at 30 µM [3] of less than 45%. It also gave an inhibition at 30 µM [4] of less than 45% and an inhibition at 30 µM [5] of less than 45%.
With H-KKKKVKKVVKKVFQFVNQVDNQVQDVKQNK-NH2 the MIC [9] was greater than 50 µM, the MIC [10] was greater than 50 µM and the inhibition at 30 µM [2] was less than 45%. The inhibition at 30 µM [3] was less than 45%, the inhibition at 30 µM [4] was less than 45% and the inhibition at 30 µM [5] was less than 45%.
In the case of H-KNQNLDDILNQLFQFINQLKNQLQKIKKKK-NH2, the MIC [9] is reported as greater than 50 µM.
In the case of H-RRRRLKKILKKLFQFINQLDNQLQDIRQNR-NH2, the IC50 at 1 h [1] is reported as 6.9 µM.

Source: ChEMBL document CHEMBL5576140, “Computational Design of Pore-Forming Peptides with Potent Antimicrobial and Anticancer Activities” (J Med Chem, 2024)
